Series [1] in a line: Metabolic stability in human liver microsomes assessed as compound remaining after 10 mins. Type of series: ADME, Microsome. To be noted: liver microsomes, read-out: Stability.
Series [2] can be described thus: Metabolic stability in mouse liver microsomes assessed as compound remaining after 10 mins. Type of series: ADME, Microsome. As to conditions: liver microsomes, read-out: Stability. For orientation: Microsomes from liver hold many membrane-bound enzymes, among them those of drug oxidation.
The target in series [3] is 11-beta-hydroxysteroid dehydrogenase 1 (Mus musculus, UniProt P50172). Put plainly: Inhibition of mouse 11beta-HSD-1.
Chain of 11-beta-hydroxysteroid dehydrogenase 1 (P50172 whole entry): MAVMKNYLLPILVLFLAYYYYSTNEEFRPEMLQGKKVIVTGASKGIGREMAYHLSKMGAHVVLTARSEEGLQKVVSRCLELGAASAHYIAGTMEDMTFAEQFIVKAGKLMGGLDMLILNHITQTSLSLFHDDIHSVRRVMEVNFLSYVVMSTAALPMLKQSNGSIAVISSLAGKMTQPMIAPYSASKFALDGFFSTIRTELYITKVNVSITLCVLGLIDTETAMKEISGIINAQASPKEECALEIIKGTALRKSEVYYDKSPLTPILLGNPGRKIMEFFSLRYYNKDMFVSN
The target in series [4] is T1, 11-beta-hydroxysteroid dehydrogenase type 2 (Homo sapiens) (UniProt P80365).
T1 sequence (whole entry): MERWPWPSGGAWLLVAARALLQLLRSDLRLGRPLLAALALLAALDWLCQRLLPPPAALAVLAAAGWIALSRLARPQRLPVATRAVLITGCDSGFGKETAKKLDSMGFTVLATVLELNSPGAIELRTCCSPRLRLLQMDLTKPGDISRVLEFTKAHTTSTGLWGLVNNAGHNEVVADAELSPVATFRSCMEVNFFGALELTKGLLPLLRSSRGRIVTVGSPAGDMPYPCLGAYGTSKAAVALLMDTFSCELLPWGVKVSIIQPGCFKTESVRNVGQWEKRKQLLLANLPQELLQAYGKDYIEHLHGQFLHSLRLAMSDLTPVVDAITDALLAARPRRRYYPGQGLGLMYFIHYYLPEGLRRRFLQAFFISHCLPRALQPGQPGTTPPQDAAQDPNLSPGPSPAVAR
Put plainly: Inhibition of human 11beta-HSD-2 at 10 uM.

The target in the next series is T2, Cytochrome P450 1A2 (Homo sapiens, UniProt P05177).
T2 sequence (P05177 whole entry): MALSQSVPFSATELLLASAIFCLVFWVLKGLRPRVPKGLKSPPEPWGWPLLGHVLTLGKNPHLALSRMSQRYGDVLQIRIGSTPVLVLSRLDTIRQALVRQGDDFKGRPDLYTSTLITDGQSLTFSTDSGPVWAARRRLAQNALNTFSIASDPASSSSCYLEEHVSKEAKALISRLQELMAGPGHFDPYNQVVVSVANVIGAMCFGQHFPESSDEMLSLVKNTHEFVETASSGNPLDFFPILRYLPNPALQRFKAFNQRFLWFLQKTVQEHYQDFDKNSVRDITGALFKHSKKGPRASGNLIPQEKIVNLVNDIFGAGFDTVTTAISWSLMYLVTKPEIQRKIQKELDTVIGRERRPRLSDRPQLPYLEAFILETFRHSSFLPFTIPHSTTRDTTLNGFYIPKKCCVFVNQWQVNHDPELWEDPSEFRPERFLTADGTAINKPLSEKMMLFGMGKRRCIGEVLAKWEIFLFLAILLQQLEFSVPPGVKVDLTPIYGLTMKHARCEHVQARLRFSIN
Put plainly: Inhibition of CYP1A2. The series is classed as ADME.

A further series deals with Cytochrome P450 2C9 (Homo sapiens, UniProt P11712). Put plainly: Inhibition of CYP2C9. Type of series: ADME.
Chain of Cytochrome P450 2C9 (P11712 whole entry): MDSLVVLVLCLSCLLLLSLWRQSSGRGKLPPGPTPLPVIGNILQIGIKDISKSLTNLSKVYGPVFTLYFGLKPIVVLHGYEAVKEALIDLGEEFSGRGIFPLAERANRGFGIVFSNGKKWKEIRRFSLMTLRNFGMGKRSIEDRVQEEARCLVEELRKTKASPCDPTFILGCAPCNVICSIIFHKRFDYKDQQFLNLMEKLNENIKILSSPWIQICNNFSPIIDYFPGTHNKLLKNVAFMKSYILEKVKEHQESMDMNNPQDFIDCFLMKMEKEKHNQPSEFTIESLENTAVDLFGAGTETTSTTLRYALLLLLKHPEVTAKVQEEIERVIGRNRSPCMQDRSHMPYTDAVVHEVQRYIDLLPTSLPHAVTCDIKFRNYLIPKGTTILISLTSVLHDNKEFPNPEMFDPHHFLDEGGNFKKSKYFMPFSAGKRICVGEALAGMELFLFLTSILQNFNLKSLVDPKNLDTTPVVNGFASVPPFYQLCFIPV
For the next series, the target named is Cytochrome P450 2C19 (Homo sapiens, UniProt P33261). Put plainly: Inhibition of CYP2C19. The series is classed as ADME.
Chain of Cytochrome P450 2C19 (P33261 whole entry): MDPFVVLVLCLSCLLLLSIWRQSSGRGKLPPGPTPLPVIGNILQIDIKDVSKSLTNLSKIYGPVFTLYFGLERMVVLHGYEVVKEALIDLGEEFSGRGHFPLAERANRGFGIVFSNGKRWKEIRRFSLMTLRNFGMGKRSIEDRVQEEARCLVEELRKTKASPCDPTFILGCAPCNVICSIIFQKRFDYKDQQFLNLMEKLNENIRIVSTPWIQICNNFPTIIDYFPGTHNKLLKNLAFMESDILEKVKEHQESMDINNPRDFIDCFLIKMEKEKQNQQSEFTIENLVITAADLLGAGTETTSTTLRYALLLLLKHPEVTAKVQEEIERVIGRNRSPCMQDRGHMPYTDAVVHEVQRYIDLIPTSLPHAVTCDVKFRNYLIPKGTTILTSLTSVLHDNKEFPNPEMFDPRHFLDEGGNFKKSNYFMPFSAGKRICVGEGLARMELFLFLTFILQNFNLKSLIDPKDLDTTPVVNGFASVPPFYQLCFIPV
The next series deals with Cytochrome P450 2D6 (Homo sapiens, UniProt P10635). Put plainly: Inhibition of CYP2D6. Type of series: ADME.
Chain of Cytochrome P450 2D6 (P10635 whole entry): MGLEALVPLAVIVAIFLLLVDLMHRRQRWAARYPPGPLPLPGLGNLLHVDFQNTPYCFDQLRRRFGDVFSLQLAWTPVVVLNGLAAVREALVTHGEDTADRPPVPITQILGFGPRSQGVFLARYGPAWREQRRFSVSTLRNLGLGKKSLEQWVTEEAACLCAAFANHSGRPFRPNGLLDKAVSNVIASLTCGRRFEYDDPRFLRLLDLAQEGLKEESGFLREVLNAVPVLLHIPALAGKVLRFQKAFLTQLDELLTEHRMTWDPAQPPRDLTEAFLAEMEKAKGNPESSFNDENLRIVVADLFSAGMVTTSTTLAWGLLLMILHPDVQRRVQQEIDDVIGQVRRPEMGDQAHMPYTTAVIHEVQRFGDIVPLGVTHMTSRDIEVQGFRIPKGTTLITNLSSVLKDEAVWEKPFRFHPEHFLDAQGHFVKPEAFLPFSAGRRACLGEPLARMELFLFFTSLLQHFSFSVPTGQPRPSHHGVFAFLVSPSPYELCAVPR
Another series concerns the target Cytochrome P450 3A4 (Homo sapiens, UniProt P08684). Put plainly: Inhibition of CYP3A4. The series is classed as ADME.
Series [5] addresses T3, Nuclear receptor subfamily 1 group I member 2 (Homo sapiens, UniProt O75469).
T3 sequence (O75469 whole entry): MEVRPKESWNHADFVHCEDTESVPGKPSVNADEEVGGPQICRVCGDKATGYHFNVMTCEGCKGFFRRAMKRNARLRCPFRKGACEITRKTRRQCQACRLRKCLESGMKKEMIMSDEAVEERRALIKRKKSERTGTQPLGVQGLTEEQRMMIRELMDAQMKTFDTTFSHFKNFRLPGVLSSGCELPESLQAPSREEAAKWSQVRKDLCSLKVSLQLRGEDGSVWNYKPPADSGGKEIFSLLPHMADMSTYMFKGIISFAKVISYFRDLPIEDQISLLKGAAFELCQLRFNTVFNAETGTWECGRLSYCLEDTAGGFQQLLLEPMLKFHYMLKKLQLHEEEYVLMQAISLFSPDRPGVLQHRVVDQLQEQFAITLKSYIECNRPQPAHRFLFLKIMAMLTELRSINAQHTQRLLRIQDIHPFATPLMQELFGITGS
Put plainly: Transactivation of PXR.

Series [6] is described as follows: Cmax in mouse at 30 umol/kg. The series is classed as ADME, organism-based. Also noted: dose 30 umol/kg. As to conditions: in vivo. The essentials: (§1)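 Oral dosing in mice, with the compound in water containing 0.5% methocel and 0.1% Tween 80. Plasma concentrations were measured at 1, 4 and 8 h after dosing.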
Series [7] is described as follows: AUC (0 to 8 hrs) in mouse at 30 umol/kg. The series is classed as ADME, organism-based. As to conditions: plasma. Also noted: time < 8 hr, dose 30 umol/kg. The gist of the method:
as §1

Series [8] has as its target Voltage-gated inwardly rectifying potassium channel KCNH2 (Homo sapiens, UniProt Q12809). Put plainly: Inhibition of human ERG.
Series [9] addresses T4, Peroxisome proliferator-activated receptor alpha (Homo sapiens) (UniProt Q07869).
T4 sequence (whole entry): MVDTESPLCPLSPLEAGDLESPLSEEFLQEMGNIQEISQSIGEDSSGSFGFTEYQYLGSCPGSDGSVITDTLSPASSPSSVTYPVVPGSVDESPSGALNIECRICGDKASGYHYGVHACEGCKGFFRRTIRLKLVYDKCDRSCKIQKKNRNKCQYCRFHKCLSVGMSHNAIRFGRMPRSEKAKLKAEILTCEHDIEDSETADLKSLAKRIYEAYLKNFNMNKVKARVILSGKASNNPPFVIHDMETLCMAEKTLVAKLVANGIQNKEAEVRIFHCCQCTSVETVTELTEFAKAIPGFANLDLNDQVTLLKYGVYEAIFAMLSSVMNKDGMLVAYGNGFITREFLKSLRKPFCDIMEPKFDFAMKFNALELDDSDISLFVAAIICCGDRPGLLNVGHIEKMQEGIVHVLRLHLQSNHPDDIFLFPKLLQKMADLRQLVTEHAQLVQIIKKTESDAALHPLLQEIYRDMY
Put plainly: Activation of PPARalpha up to 30 uM.

Series [10] addresses T5, Peroxisome proliferator-activated receptor gamma (Homo sapiens) (UniProt P37231).
T5 sequence (whole entry): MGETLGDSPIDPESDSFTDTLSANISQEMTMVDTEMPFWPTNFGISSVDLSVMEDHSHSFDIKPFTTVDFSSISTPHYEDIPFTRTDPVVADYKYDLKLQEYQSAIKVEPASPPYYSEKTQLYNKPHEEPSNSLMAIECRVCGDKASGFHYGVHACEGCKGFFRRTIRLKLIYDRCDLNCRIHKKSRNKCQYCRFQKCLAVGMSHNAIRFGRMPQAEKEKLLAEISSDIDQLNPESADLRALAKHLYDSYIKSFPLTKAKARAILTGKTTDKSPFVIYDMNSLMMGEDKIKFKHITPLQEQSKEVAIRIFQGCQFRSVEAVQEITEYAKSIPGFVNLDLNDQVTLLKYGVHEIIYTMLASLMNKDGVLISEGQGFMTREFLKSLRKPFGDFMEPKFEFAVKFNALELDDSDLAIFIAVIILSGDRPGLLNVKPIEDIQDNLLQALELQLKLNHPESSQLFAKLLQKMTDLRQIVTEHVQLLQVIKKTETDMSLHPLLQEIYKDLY
Put plainly: Activation of PPARgamma up to 30 uM.

Series [11] deals with T6, Peroxisome proliferator-activated receptor delta (Homo sapiens) (UniProt Q03181).
T6 sequence (whole entry): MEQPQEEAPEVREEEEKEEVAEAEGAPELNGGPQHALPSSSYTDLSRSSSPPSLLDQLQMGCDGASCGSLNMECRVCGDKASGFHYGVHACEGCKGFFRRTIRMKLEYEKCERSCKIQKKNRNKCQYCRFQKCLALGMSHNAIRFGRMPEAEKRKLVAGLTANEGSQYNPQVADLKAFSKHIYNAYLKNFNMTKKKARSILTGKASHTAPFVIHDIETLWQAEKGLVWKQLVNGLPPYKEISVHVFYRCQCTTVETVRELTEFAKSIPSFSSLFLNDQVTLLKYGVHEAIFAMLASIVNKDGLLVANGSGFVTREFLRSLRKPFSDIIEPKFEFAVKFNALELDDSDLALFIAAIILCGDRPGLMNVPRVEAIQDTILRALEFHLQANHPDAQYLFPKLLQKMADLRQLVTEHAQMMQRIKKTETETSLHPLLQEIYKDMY
Put plainly: Activation of PPARdelta up to 30 uM.

The target of series [12] is 11-beta-hydroxysteroid dehydrogenase type 2 (Homo sapiens) (UniProt P80365). Put plainly: Inhibition of human 11beta-HSD-2.

The values below come from ChEMBL document CHEMBL1909591, “Design, synthesis, and SAR studies of novel polycyclic acids as potent and selective inhibitors of human 11β-hydroxysteroid dehydrogenase type 1 (11β-HSD-1)” (Bioorg Med Chem Lett, 2011).

The source made the active and inactive calls. The rule behind the calls is not given here.

Chain of Cytochrome P450 3A4 (P08684 whole entry): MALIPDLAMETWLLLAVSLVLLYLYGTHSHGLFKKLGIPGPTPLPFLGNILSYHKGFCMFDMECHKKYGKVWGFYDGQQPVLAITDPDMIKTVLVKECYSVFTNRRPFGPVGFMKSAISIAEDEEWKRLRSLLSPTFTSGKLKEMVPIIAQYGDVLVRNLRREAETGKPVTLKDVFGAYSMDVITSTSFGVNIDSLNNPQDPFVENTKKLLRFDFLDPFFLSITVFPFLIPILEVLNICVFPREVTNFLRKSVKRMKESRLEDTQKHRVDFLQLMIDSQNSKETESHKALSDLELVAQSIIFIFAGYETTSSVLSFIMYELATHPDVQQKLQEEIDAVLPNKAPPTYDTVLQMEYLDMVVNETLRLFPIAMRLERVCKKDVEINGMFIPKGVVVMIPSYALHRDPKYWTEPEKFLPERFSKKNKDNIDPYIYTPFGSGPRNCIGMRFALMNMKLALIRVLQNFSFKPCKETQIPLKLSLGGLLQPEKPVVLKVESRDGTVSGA
Chain of Voltage-gated inwardly rectifying potassium channel KCNH2 (Q12809 whole entry): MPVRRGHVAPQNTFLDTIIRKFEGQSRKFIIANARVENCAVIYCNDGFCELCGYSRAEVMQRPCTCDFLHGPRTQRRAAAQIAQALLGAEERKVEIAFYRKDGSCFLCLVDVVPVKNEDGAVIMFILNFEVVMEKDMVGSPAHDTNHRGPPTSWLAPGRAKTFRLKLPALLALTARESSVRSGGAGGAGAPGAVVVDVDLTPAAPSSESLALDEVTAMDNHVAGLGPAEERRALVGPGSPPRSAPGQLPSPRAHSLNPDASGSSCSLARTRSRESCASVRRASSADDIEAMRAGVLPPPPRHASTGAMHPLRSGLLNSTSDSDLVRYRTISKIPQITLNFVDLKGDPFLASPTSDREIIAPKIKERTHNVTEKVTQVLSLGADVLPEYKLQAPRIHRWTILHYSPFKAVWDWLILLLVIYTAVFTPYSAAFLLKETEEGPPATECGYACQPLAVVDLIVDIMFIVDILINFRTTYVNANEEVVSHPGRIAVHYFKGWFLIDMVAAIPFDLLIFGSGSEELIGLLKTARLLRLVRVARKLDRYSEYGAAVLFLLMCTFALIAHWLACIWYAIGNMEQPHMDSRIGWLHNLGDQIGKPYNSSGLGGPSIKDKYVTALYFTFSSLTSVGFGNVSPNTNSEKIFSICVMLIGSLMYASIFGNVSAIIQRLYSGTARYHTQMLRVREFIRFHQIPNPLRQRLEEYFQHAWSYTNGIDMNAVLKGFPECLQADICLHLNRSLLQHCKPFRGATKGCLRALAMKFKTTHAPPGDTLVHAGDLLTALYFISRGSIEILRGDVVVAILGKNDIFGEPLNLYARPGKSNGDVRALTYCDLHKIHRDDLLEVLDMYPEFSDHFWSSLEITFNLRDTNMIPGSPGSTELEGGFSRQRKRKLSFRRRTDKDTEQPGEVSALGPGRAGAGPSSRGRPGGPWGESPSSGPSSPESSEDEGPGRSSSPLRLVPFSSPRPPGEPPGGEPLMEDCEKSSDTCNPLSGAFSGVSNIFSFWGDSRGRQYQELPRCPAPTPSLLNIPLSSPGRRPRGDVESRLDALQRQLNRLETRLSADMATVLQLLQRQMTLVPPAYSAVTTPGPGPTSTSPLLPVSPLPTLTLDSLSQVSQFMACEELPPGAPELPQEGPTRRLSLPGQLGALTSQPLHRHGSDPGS

Broadly, the IC50 is the midpoint of a concentration-inhibition curve. Low readings indicate greater potency, high ones weaker potency. Usually inhibition stands for the relative decrease from the control value, in per cent. What is called EC50 is the concentration giving half of the maximal effect. The low end stands for greater potency, the high end for weaker potency. The term Cmax denotes the maximum level reached in the sampled fluid or tissue. By AUC(0-t) is commonly meant the area under the concentration-time curve up to a stated or last time point. A high value points to high exposure. `O=C(O)CC1(c2ccc(F)cc2)C2CC3CC(C2)CC1C3` (configuration not stated): the remaining at 10 min was 78% in series [1] and 48% in series [2]. The compound also returned an IC50 in series [3] of 120 nM. For the same compound, the inhibition in series [4] was less than 50%. In addition, the “inhibition (INH)” value (on Cytochrome P450 1A2; on Cytochrome P450 2C9; against Cytochrome P450 2C19; against Cytochrome P450 2D6; against Cytochrome P450 3A4; in series [8]) was “Active” in each case. For the same compound, the EC50 in [5] is more than 50000 nM. Also, in series [6], the highest level (Cmax) was 480 nM. The compound further came in with an area under the curve AUC(0-t) at 8 h in [7] of 2 µM·h. Moreover, the result in series [9], in series [10] and in [11] was inactive. The inhibition result in series [12] is “inactive”.
